STAT1 activator: STAT1 signaling activators, primary screen, cell-based, HTS, luciferase reporter; NIH 3T3 STAT1-luciferase reporter, IFN-gamma, luminescence; 100% = IFN-gamma alone, no compound; activation (% of control), % at 5.5 µM; 200,000 tested, 2.6% active; AID 932, 2007;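 active = activation above the screen-wide mean activation plus 3 SD, cut at about 130% in these data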;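 also: raw ratio to IFN-gamma control signal so 100% means no change and 0% no light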
NF-kB neuron act: activators of NF-kB expression in neurons, primary screen, cell-based, HTS. human neuronal cells, NF-kB reporter expression; hits give high values. fold change at 12.5 µM. 190,000 tested, 1.6% active. AID 1239, 2008; in the data active = fold change above about 3.3
APP 5'UTR act: activators of APP 5'UTR luciferase reporter, primary screen, SH-SY5Y cells; 190,000 tested, 1% active; activation, % at 2 µM; SH-SY5Y APP 5'UTR luciferase reporter, luminescence; zero percent = DMSO vehicle wells; AID 1276, 2008;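 active = activation above a set limit, based on mean plus 3 SD of controls, cut at about 140% in these data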
STAT1 blocker: STAT1 signaling inhibitors, primary screen, cell-based, HTS, luciferase reporter; NIH 3T3 STAT1-luciferase reporter, IFN-gamma, luminescence; inhibition, % at 5.5 µM; 200,000 tested, 0.35% active;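 active = inhibition above a set limit, the mean inhibition across all tested compounds plus 3 SD, cut at about 34% in these data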;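 also: 0% = IFN-gamma with DMSO and 100% = IFN-gamma with 300 µM nifuroxazide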
STAT3 activator: IL-6 driven STAT3 reporter potentiators, primary screen, U3A cells, luciferase, luminescence, MLSCN library; IL-6 STAT3-luciferase reporter; 100% = signal with IL-6 EC80 alone; activation (% of control), % at 5.6 µM; 190,000 tested, 0.91% active; AID 871, 2007;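 active = activation above the screen-wide mean of compound activation plus 3 SD, cut at about 130% in these data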;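 also: 0% = background luminescence of wells with medium and substrate only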
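Material: STAT1-lacking human U3A cells, STAT3 luciferase reporter | Benchmarks: IL-6-only wells as 100% reference | Probe or stimulus: IL-6 (33 ng/mL) | Timing: Compound 1 h, then IL-6 6 h at 37 °C | Detection: Luminescence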
STAT3 inh: IL-6 driven STAT3 reporter inhibitors, primary screen, U3A cells, luciferase, luminescence, MLSCN library | IL-6 STAT3-luciferase reporter; host cell line lacks STAT1 | inhibition, % at 5.5 µM | 190,000 tested, 0.89% active;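 active = inhibition above the mean inhibition across all screened compounds plus 3 SD, cut at about 44% in these data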;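 also: 0% = DMSO only wells and 100% = 100 µM nifuroxazide control wells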
* marks the source's active call; other numbers are inactive results; . = not tested or not shown. Most compounds without a hit are left out; they make up all but 5.1% or so of the library.

SMILES	STAT1 activator	NF-kB neuron act	APP 5'UTR act	STAT1 blocker	STAT3 activator	STAT3 inh
COc1ccccc1-c1nc(-c2ccc(Br)o2)no1	157*	6.7*	218*	-63	159*	-58
O=C(Cc1csc(Nc2nc(=S)[nH]c3ccccc23)n1)NCc1cccc(Cl)c1	99	1.1	18	1	122	-14
COc1ccc2nc(/N=C(\N)NC(=O)N3c4ccccc4Sc4ccccc43)nc(C)c2c1	109	0.6	2	-10	93	8
COc1cccc(-n2nc3c(-n4ncc(C#N)c4N)nnc(C)c3c2C)c1	98	1.2	15	2	98	3
CN1C(=O)NC(c2cccc(O)c2)C(C(=O)c2cccs2)C1(O)C(F)(F)F (centres undefined)	99	1.8	135*	1	96	7
CC(C)(C)c1ccc(S(=O)(=O)O/N=C2/CCCCC2c2ccc([N+](=O)[O-])cc2[N+](=O)[O-])cc1 (centres undefined)	96	0.91	8	4	104	0
CCn1c2ccccc2c2cc(NC(=O)c3cc(OC)cc(OC)c3)ccc21	97	4*	-95	3	128	-33
Cc1cc(N(CCO)CCO)ccc1N=Nc1cc(F)ccc1F	133*	1.1	19	-37	123	-18
c1ccc(-c2nc(-c3ccco3)cs2)nc1	130*	0.71	29	-33	106	-2
Cc1cccnc1CCNC(=O)CCc1nnc(-c2ccccc2)o1	111	1.2	8	-13	99	12
CCOC(=O)N1CCN(C(=O)COc2ccc(S(=O)(=O)NCC(C)C)cc2C)CC1	96	0.94	-7	4	102	5
C=CCc1ccc(OCCn2cccc2C=O)c(OC)c1	147*	1.7	40	-53	98	13
CCCN1CCN(C(=O)c2cc(COc3ccc4ncccc4c3)on2)CC1	85	0.94	20	15	74	34
Cc1ccc2nc(-c3ccc(SCC(=O)Nc4nc(C)cs4)nc3)[nH]c2c1	146*	1.6	149*	-52	111	-16
CCOC(=O)c1cc(-c2ccccc2)sc1N	135*	2.4	28	-38	101	2
COc1ccc(C(C)=O)c2c1OCCO2	107	1.1	2	-8	109	-4
CC1=CSC2=NC(=O)/C(=C/c3cccc(OC(=O)c4ccco4)c3)C(=N)N12	95	1.1	-19	6	100	-2
COc1ccc2[nH]c3c(NCCN(C(C)C)C(C)C)ncnc3c2c1	100	0.94	8	0	110	-7
CC(C)CNC(=O)CC(=O)N/N=C/c1cccs1	100	1.3	-10	0	107	-11
O=C(Nc1ccc(N2CCCCC2)cc1)C(Cl)c1ccccc1 (centres undefined)	122	1.3	61	-24	106	-3
Cc1cc(C)cc(NC(=S)Nc2ccccn2)c1	96	1.1	12	4	127	-26
S=C(N/N=C/c1ccc(Cl)cc1)N1CCOCC1	132*	1.5	27	-36	98	6
COc1cc(C2NCC(c3ccc(Cl)cc3Cl)c3c2[nH]c2ccccc32)cc(OC)c1OC (centres undefined)	101	0.71	3	-1	103	-3
Cc1nn(-c2nc3ccccc3[nH]2)c(=O)c2ccccc12	9	0.29	-74	97*	8	112*
COc1cccc(NC(=O)C(=S)NC2CCCCC2)c1	130*	7*	156*	-34	79	31
SMILES	STAT1 activator	NF-kB neuron act	APP 5'UTR act	STAT1 blocker	STAT3 activator	STAT3 inh
CCCC(C)NC(=O)Cc1ccccc1[N+](=O)[O-] (centres undefined)	96	1.1	11	4	126	-30
O=C(Nc1ccc(N2CCOCC2)cc1)C1(S(=O)(=O)c2ccccc2)CC1	111	1.1	57	-13	102	4
O=C1NC2(C=Cc3c(ccc4ccccc34)O2)Oc2ccccc21 (centres undefined)	141*	1.5	3	-46	114	-17
CCN(CC)S(=O)(=O)c1cc(C(=O)Nc2ccc(Cl)cn2)ccc1C	135*	2.8	183*	-37	109	-4
CN1CCN(c2ccc(-c3ccc4ccccc4n3)cc2)CC1	11	0.34	-51	95*	9	112*
COc1ccc(C(=O)c2sc3nc(-c4ccccc4)ccc3c2N)cc1	108	1	-5	-9	100	-2
Cc1cc(N)n(-c2cc(C)c3ccccc3n2)n1	112	4.5*	137*	-13	102	3
CCN=C1NN=C(c2ccc(C)cc2)CS1	86	1.6	63	16	49	66*
CCOc1ccccc1OCCCCOc1ccccc1F	95	1.2	-4	6	90	11
CC(CC(=O)N1CCc2ccccc21)c1ccccc1 (centres undefined)	106	1.4	.	-8	92	10
O=C(CN1C(=O)c2ccccc2C1=O)N1CCN(C2c3ccccc3-c3ccccc32)CC1	96	0.95	4	4	103	-5
CCc1c(C)nc2c(C)cccc2c1SCCC#N	95	1.1	15	4	99	3
Cc1cccc(N2CCN(C(=S)c3ccccc3)CC2)c1	98	.	1	2	103	3
Cc1cc(C(=O)CN2CCCCC2)c(C)n1-c1ccc(F)cc1	130*	1.2	29	-34	109	-15
COc1ccc(-c2noc(-c3ccc4c(c3)OCO4)n2)cc1	122	3.9*	23	-24	88	17
O=C(N/N=C/c1ccccc1Cl)c1ccc(F)cc1	138*	2.8	76	-43	84	24
CCOC(=O)c1cc(CC)sc1NC(=O)CSc1nc2ccccc2c(=O)n1Cc1ccco1	99	0.9	3	1	100	0
CC(C)NC(=O)c1cc(-c2ccc(Br)cc2)on1	150*	4.9*	115	-55	93	8
c1ccc(-c2n[nH]c(-c3ccccn3)n2)nc1	144*	2	46	-48	103	0
CC(=O)Nc1ccc(N=Cc2c(O)c(C(=O)Nc3ccccc3)cc3ccccc23)cc1	89	1.1	7	11	145*	-46
C/C(=C\C(=O)c1ccccc1)Nc1ccc(O)cc1	140*	4.5*	3	-44	95	6
CC(C)(C)C(=O)Nc1nc(-c2ccc3c(c2)OCO3)cs1	139*	5.7*	157*	-42	109	-14
Cc1ccnc(NC(=O)c2ccc(Cl)c(NC(=O)C(C)Oc3ccccc3)c2)c1 (centres undefined)	102	1.2	21	-4	102	1
CSc1nc2ccc(NC(=O)c3ccco3)cc2s1	140*	4*	98	-44	90	11
Cc1ccc(C(=O)Nc2sc3c(c2C#N)CCCCC3)cc1C	134*	1.3	31	-37	121	-21
COc1cccc(-c2nc(-c3ccc4c(c3)NC(=O)CO4)cs2)c1	142*	1.6	52	-48	102	6
CC1CCC/C(=C(\C#N)c2nc(-c3cc4ccccc4oc3=O)cs2)C1 (centres undefined)	122	0.8	148*	-25	111	-13

Source: PubChem
